Screening results (PubChem BioAssay)
Shown are actives, neighbours in structure and some others; about 3.9% of the full set was active somewhere.
CHO parental Ca: counter-screen for OX1R antagonists: effect in parental CHO cells. 330,000 tested, 0.63% active. inhibition, % at 5.6 µM. parental CHO-K1, ATP-induced calcium, Fluo-8 fluorescence;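 active = inhibition above that plate's mean sample inhibition plus 3 SD, cut at about 26% in these data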;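 also: 0% = ATP-challenged DMSO wells and 100% = DMSO wells without ATP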
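Material: parental CHO cells / Compound: single nominal dose of 5.6 µM per compound / Signal: Fluo-8 fluorescence / Replicates: singlicate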
OX1R antag-1: blocks the human orexin 1 receptor | OX1R-expressing cells, FRET antagonist read-out | O43613 | inhibition, % at 6.6 µM | 330,000 tested, 1.8% active; in the data active = inhibition mostly above about 38%, no sharp cut-off; inactive = mostly below about 40%;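 also: 0% = agonist challenge alone and 100% = reference antagonist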
Target sequence (O43613 whole entry, looked up): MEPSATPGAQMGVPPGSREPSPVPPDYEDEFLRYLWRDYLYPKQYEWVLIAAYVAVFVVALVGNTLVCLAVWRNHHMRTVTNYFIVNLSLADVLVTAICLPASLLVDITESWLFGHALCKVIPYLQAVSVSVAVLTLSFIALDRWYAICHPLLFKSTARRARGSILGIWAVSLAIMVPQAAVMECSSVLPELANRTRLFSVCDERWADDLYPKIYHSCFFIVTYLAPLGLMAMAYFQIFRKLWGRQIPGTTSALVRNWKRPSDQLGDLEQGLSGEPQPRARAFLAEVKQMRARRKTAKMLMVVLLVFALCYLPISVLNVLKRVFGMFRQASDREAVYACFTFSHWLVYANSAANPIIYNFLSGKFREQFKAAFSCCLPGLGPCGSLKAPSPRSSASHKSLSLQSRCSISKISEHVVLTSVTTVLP
TAAR1 antagonist: antagonists of human TAAR1 | CHO RD-HGA16 TAAR1, Fluo-8 calcium fluorescence, antagonist | inhibition, % at 3 µM | 360,000 tested, 1.5% active;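 active = inhibition above a per-plate cutoff, the mean inhibition of test compounds on that plate plus 3 SD, cut at about 49% in these data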;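 also: 0% = DMSO plus EC80 beta-PEA response and 100% = DMSO alone without agonist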
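System: CHO RD-HGA16 cells bearing hTAAR1. Reagent: EC80 β-phenethylamine stimulus. Schedule: seeding 17-24 h prior, 75-min 37 °C, 30-min RT dye loading. Signal: Fluo-8 intracellular calcium dye fluorescence, real-time kinetic reads. Read-out: % inhibition from peak post-agonist over basal fluorescence ratio. Benchmarks: vehicle wells and EC80 agonist wells. Replicates: n of 1.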
OX1R antag-2: human HCRTR1 antagonism. O43613. CHO/OX1R cells, Fluo-8 calcium fluorescence, orexin A. inhibition, % at 5 µM. 330,000 tested, 0.43% active;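 active = inhibition above its plate's threshold, mean inhibition of all tested compounds on the plate plus 3 SD, cut at about 37% in these data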;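 also: 0% = orexin A challenge wells and 100% = SB-334867-A antagonist wells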
TAAR1 agonist: human TAAR1 agonism; CHO RD-HGA16 TAAR1, Fluo-8 calcium fluorescence; vehicle wells 0%, saturating PEA agonist 100%; activation, % at 3 µM; 360,000 tested, 0.99% active; AID 624467;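 active = activation above the mean activation of all test compounds in the run plus 3 SD, cut at about 38% in these data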
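Test system: RD-HGA16 (CHO) cells co-expressing Gα16 and hTAAR1; dosing: one-point dosing at 3 µM (nominal); timing: 17-24 h seeding, 75 min 37 °C dye, 30 min RT; signal: kinetic Fluo-8 calcium fluorescence; read-out basis: % activation relative to PEA EC100 response; controls: DMSO and PEA EC100; replicates: n 1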
nonsel antag count: nonselective antagonism, TAAR1 counter-screen | shares compounds with TAAR1 antagonist | 2,400 tested, 77% active | counterscreen cell line, calcium fluorescence, antagonist mode | inhibition, % at 3 µM; in the data active = inhibition above about 22%;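 also: CHO-Ga16 host cells stimulated with ATP at an EC80 level; 0% = agonist EC80 plus vehicle and 100% = vehicle without agonist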
TAAR1 antag conf: human TAAR1 antagonism, confirmed | TAAR1-expressing cells, fluorescence antagonist read-out | inhibition, % at 3 µM | shares compounds with TAAR1 antagonist | 2,400 tested, 40% active; in the data active = inhibition above about 49%;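 also: CHO-Ga16 host cells challenged with agonist PEA near its EC80; 0% = agonist at EC80 plus vehicle and 100% = vehicle with no agonist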
Ga16 ag counter: nonselective Ga16 agonist in TAAR1 antagonist counter-screen; shares compounds with TAAR1 antagonist; Ga16-expressing cells, calcium fluorescence, agonist counterscreen; activation, % at 3 µM; 2,400 tested, 18% active; in the data active = activation above about 12%;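 also: 0% = vehicle wells and 100% = saturating stimulus response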
TAAR1 ag counter: TAAR1 agonism, antagonist counter-screen. hTAAR1 cell line, fluorescence activation, agonist mode. 2,400 tested, 2% active. activation, % at 3 µM. shares compounds with TAAR1 antagonist. AID 651955; in the data active = activation above about 37%;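 also: CHO cells stably expressing TAAR1 with calcium dye readout; 0% = DMSO vehicle and 100% = full agonist response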
Starred values were filed as active, the others as inactive; nt = no result given.

SMILES	CHO parental Ca	OX1R antag-1	TAAR1 antagonist	OX1R antag-2	TAAR1 agonist	nonsel antag count	TAAR1 antag conf	Ga16 ag counter	TAAR1 ag counter
Cc1ccc(N=Cc2sc(O)c3ccccc23)c(C)c1	-21	13	7	-25	16	nt	nt	nt	nt
CC(C)Cn1c(N)c(C(=O)CSc2ccccc2)c(=O)n(C)c1=O	15	15	66*	13	21	49*	65*	16*	14
COC(=O)c1c(NC(=O)c2nc3nc(C)cc(C(F)F)n3n2)sc2c1CCC2	-14	5	-9	-9	7	nt	nt	nt	nt
Cc1ccccc1NC(=O)CCN1CCc2ccccc2C1	-24	-2	104*	-28	3	-6	0	5	9
O=C(N/N=C\c1ccc(COc2ccc([N+](=O)[O-])cc2)o1)c1cccc(Cl)c1	8	50	56*	1	16	26*	42	4	5
CN(C)CCCn1c2c(c(SCC(=O)Nc3ccc4c(c3)OCCO4)nc1=O)CCC2	-15	9	0	-10	0	nt	nt	nt	nt
O=C(O)CCCCN1C(=O)C=CC1=O	nt	nt	-17	nt	1	nt	nt	nt	nt
CC1Nc2ncnc(N3CCN(c4ccccc4)CC3)c2N(Cc2ccccc2)C1=O (stereo unspecified)	-22	1	50*	-15	24	22*	35	7	13
Cc1ccc(Cn2cccc(NC(=O)NC3CCCCC3)c2=O)cc1	-32	20	-14	-45	35	nt	nt	nt	nt
CCOc1cccc(-c2c(C(=O)N/N=C/c3ccncc3)nnn2-c2nonc2N)c1	-6	8	1	-19	16	nt	nt	nt	nt
CN(c1cccc(NC(=O)COc2ccccc2)c1)S(C)(=O)=O	-5	5	-4	-15	7	nt	nt	nt	nt
COc1cc(CN2C(=S)NC(C)(C)CC2(C)O)cc(OC)c1 (stereo unspecified)	-2	9	-19	-17	2	nt	nt	nt	nt
O=C(N=Nc1c(O)n(Cc2ccccc2)c2ccccc12)c1ccc(O)cc1	-24	10	51*	-10	3	21	32	3	-3
Cc1cccc(CCNS(=O)(=O)c2ccc(S(=O)(=O)N3CCCCC3)cc2)c1	-4	7	10	-3	2	nt	nt	nt	nt
CCC(C)Sc1cc(-c2nc3ccccn3c2NC2CCCCC2)ccc1OC (stereo unspecified)	15	39	79*	15	4	42*	63*	8	13
COc1cc(OC)c(-c2nnc3n(CCc4ccccc4)c(=O)c4ccccc4n23)cc1OC	-7	-2	68*	-25	18	26*	35	7	9
COc1ccccc1N(CC(=O)N1CCN(Cc2ccccc2)CC1)S(=O)(=O)c1ccccc1	nt	nt	-5	nt	3	nt	nt	nt	nt
CCOC(=O)c1ccc2ncc(C(=O)OCC)c(Nc3ccc(N4CCOCC4)cc3)c2c1	-21	36	57*	-25	10	36*	57*	6	3
CCOC(=O)N1CCN(C(=O)CN(c2ccc(OCc3ccccc3)cc2)S(C)(=O)=O)CC1	-14	6	-15	-15	14	nt	nt	nt	nt
COc1ccc(N2CCN(C(=O)c3cc4c(s3)-c3ccccc3S(=O)(=O)C4)CC2)cc1	-19	8	52*	-20	13	30*	42	7	9
CC(C)CC(NS(=O)(=O)OCC(Cl)(Cl)Cl)c1ccccc1 (stereo unspecified)	-11	32	86*	0	20	13	48	4	5
CCOC(=O)c1cc(NC(=O)Cc2ccc(S(=O)(=O)N3CCOCC3)s2)cc(C(=O)OCC)c1	-9	25	76*	0	12	29*	45	11	11
CCN(CC(=O)Nc1ccc(NC(C)=O)cc1)C(=O)c1oc2c(ccc3ccccc32)c1C	-27	3	64*	-16	33	39*	61*	18*	28
Nc1cc(Cl)ccc1C(=O)OCC(=O)N1CCCCCC1	-5	0	103*	3	2	11	5	4	7
Cc1ccc(/C=C2\SC(=S)N(CCC(=O)NNC(=O)c3cccnc3)C2=O)cc1	-7	28	34	-7	12	nt	nt	nt	nt
SMILES	CHO parental Ca	OX1R antag-1	TAAR1 antagonist	OX1R antag-2	TAAR1 agonist	nonsel antag count	TAAR1 antag conf	Ga16 ag counter	TAAR1 ag counter
Cc1nc2c(OCc3ccc(OC(F)F)cc3)cccn2c1N(C)C(=O)CCC1CCCC1	nt	nt	78*	nt	2	39*	54*	7	3
O=S1(=O)C=C[C@@H](COCc2ccccc2)N1Cc1ccc(Br)cc1	nt	nt	10	nt	-1	nt	nt	nt	nt
O=C(Nc1cc(=O)c2ccccc2o1)N1CCOCC1	-22	22	64*	-25	17	17	26	7	5
COc1ccc(-c2coc3c(C(=O)Nc4cccnc4)cccc23)c(C)c1	nt	nt	38	nt	2	nt	nt	nt	nt
CCOC(=O)C(=C1Nc2ccccc2N1)n1c(-c2cccnc2)nc2ccccc21	nt	nt	15	nt	0	nt	nt	nt	nt
CCOC(=O)C1(C)CCN1C(=O)c1ccc(F)c(Cl)c1 (stereo unspecified)	nt	nt	-20	nt	3	nt	nt	nt	nt
CC(=O)Nc1ccc2[nH]c3ccccc3c2c1	-1	12	10	2	7	nt	nt	nt	nt
COc1ccc(-c2ccc(SCC(=O)Nc3cccc(C(C)=O)c3)nn2)cc1OC	-9	6	53*	-24	10	24*	27	6	2
OC(c1ccc(F)c(F)c1)c1nc(-c2ccc3ccccc3c2)cs1 (stereo unspecified)	nt	nt	55*	nt	23	32*	37	13*	14
COC(=O)c1cccc(S(=O)(=O)N(Cc2ccco2)Cc2cc3ccc(OC)cc3[nH]c2=O)c1	-18	40*	57*	15	21	33*	57*	10	7
O=C(O)c1ccc(N/N=C/c2ccc(-c3ccccc3)cc2)cc1	nt	nt	18	nt	2	nt	nt	nt	nt
CC(=O)c1ccc(N2CCN(C(=O)CCCc3nc4ccccc4s3)CC2)cc1	-11	18	60*	-16	15	34*	46	11	6
COc1c(F)c(F)c(C(=O)Nc2ccc(NC(=O)Cc3ccccc3)cc2)c(F)c1F	-1	4	-5	5	1	nt	nt	nt	nt
Cc1noc(C)c1-c1ccc(C(=O)Nc2cccc(NS(C)(=O)=O)c2)c2occc12	nt	nt	60*	nt	16	33*	46	11	11
COc1ccc(C2C(C(=O)N3CCN(c4ccccn4)CC3)CC(=O)N2c2ccc(OC)cc2)cc1 (stereo unspecified)	-17	43	57*	-12	20	26*	46	13*	12
